Test results as given in ChEMBL document CHEMBL1177681, “Hybrid diarylbenzopyrimidine non-nucleoside reverse transcriptase inhibitors as promising new leads for improved anti-HIV-1 chemotherapy” (Bioorg Med Chem, 2010).

Tested on: not listed separately
Test: Selectivity index, CC50 for human MT4 cells to EC50 for wild type HIV1 3B
Format: toxicity, cell-based
Conditions: read-out: Ratio CC50/EC50
In short: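 Selectivity index is calculated as CC50 in uninfected MT-4 cells divided by EC50 against HIV-1 IIIB. Both come from parallel 4-day MTT readings at 37 °C, with infection at multiplicity of infection 0.02.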

SMILES	selectivity ratio
CCOc1cc(C#N)cc(OCC)c1Oc1nc(Nc2ccc(C#N)cc2)nc2ccccc12	6770
COc1ccc(Oc2nc(Nc3ccc(C#N)cc3)nc3ccccc23)cc1	> 1790
N#Cc1ccc(Nc2nc(Oc3ccc(Cl)cc3Cl)c3ccccc3n2)cc1	1410
N#Cc1ccc(Nc2nc(Oc3ccc(F)cc3)c3ccccc3n2)cc1	> 607
COc1cc(C#N)ccc1Oc1nc(Nc2ccc(C#N)cc2)nc2ccccc12	64200
N#Cc1ccc(Nc2nc(Oc3c(Cl)cc(Cl)cc3Cl)c3ccccc3n2)cc1	2630
N#Cc1ccc(Nc2nc(Oc3c(Br)cc(Br)cc3Br)c3ccccc3n2)cc1	2120
COc1cc(C#N)cc(OC)c1Oc1nc(Nc2ccc(C#N)cc2)nc2ccccc12	22000
Cc1cc(C)c(Oc2nc(Nc3ccc(C#N)cc3)nc3ccccc23)c(C)c1	> 3220
Cc1ccc(Oc2nc(Nc3ccc(C#N)cc3)nc3ccccc23)cc1	831
N#Cc1ccc(Nc2nc(Oc3ccccc3Cl)c3ccccc3n2)cc1	982
Cc1cccc(C)c1Oc1nc(Nc2ccc(C#N)cc2)nc2ccccc12	1510
Cc1cc(C#N)cc(C)c1Oc1nc(Nc2ccc(C#N)cc2)nc2ccc(Cl)cc12	13800
COc1ccccc1Oc1nc(Nc2ccc(C#N)cc2)nc2ccccc12	1260
N#Cc1ccc(Nc2nc(Oc3ccc(Cl)cc3)c3ccccc3n2)cc1	1040

Tested on: Human immunodeficiency virus 1
Test: Antiviral activity against wild type HIV1 3B infected in human MT4 cells assessed as protection against virus-induced cytopathogenicity after 4 days by MTT assay
Format: functional, organism-based
Conditions: Human immunodeficiency virus 1, 3B, MT4, 96 h
In short: (§1)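 MT-4 cells at 1 × 10⁵ cells/mL infected at multiplicity of infection 0.02, then immediately plated onto serial dilutions of compound (DMSO stocks of 50 mM or higher). After 4 days at 37 °C, viable cells counted by MTT. […] Virus stocks titrated in MT-4 cells as CCID50.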

SMILES	EC50
CCOc1cc(C#N)cc(OCC)c1Oc1nc(Nc2ccc(C#N)cc2)nc2ccccc12	0.016 µM
COc1ccc(Oc2nc(Nc3ccc(C#N)cc3)nc3ccccc23)cc1	0.19 µM
N#Cc1ccc(Nc2nc(Oc3ccc(Cl)cc3Cl)c3ccccc3n2)cc1	0.023 µM
N#Cc1ccc(Nc2nc(Oc3ccc(F)cc3)c3ccccc3n2)cc1	0.59 µM
COc1cc(C#N)ccc1Oc1nc(Nc2ccc(C#N)cc2)nc2ccccc12	0.033 µM
N#Cc1ccc(Nc2nc(Oc3c(Cl)cc(Cl)cc3Cl)c3ccccc3n2)cc1	0.021 µM
N#Cc1ccc(Nc2nc(Oc3c(Br)cc(Br)cc3Br)c3ccccc3n2)cc1	0.028 µM
COc1cc(C#N)cc(OC)c1Oc1nc(Nc2ccc(C#N)cc2)nc2ccccc12	0.0087 µM
Cc1cc(C)c(Oc2nc(Nc3ccc(C#N)cc3)nc3ccccc23)c(C)c1	0.011 µM
Cc1ccc(Oc2nc(Nc3ccc(C#N)cc3)nc3ccccc23)cc1	0.105 µM
N#Cc1ccc(Nc2nc(Oc3ccccc3Cl)c3ccccc3n2)cc1	0.037 µM
Cc1cccc(C)c1Oc1nc(Nc2ccc(C#N)cc2)nc2ccccc12	0.023 µM
Cc1cc(C#N)cc(C)c1Oc1nc(Nc2ccc(C#N)cc2)nc2ccc(Cl)cc12	0.0085 µM
COc1ccccc1Oc1nc(Nc2ccc(C#N)cc2)nc2ccccc12	0.12 µM
N#Cc1ccc(Nc2nc(Oc3ccc(Cl)cc3)c3ccccc3n2)cc1	0.19 µM

Tested on: Human immunodeficiency virus 2
Test: Antiviral activity against wild type HIV2 ROD infected in human MT4 cells assessed as protection against virus-induced cytopathogenicity after 4 days by MTT assay
Format: functional, organism-based
Conditions: Human immunodeficiency virus 2, ISOLATE ROD, MT4, 96 h
In short: as §1

SMILES	EC50
CCOc1cc(C#N)cc(OCC)c1Oc1nc(Nc2ccc(C#N)cc2)nc2ccccc12	> 108 µM
COc1ccc(Oc2nc(Nc3ccc(C#N)cc3)nc3ccccc23)cc1	> 339 µM
N#Cc1ccc(Nc2nc(Oc3ccc(Cl)cc3Cl)c3ccccc3n2)cc1	> 31 µM
N#Cc1ccc(Nc2nc(Oc3ccc(F)cc3)c3ccccc3n2)cc1	> 351 µM
COc1cc(C#N)ccc1Oc1nc(Nc2ccc(C#N)cc2)nc2ccccc12	> 140 µM
N#Cc1ccc(Nc2nc(Oc3c(Cl)cc(Cl)cc3Cl)c3ccccc3n2)cc1	> 55 µM
N#Cc1ccc(Nc2nc(Oc3c(Br)cc(Br)cc3Br)c3ccccc3n2)cc1	≥ 8.6 µM
COc1cc(C#N)cc(OC)c1Oc1nc(Nc2ccc(C#N)cc2)nc2ccccc12	> 194 µM
Cc1cc(C)c(Oc2nc(Nc3ccc(C#N)cc3)nc3ccccc23)c(C)c1	> 34 µM
Cc1ccc(Oc2nc(Nc3ccc(C#N)cc3)nc3ccccc23)cc1	> 86 µM
N#Cc1ccc(Nc2nc(Oc3ccccc3Cl)c3ccccc3n2)cc1	> 37 µM
Cc1cccc(C)c1Oc1nc(Nc2ccc(C#N)cc2)nc2ccccc12	≥ 10 µM
Cc1cc(C#N)cc(C)c1Oc1nc(Nc2ccc(C#N)cc2)nc2ccc(Cl)cc12	> 117 µM
COc1ccccc1Oc1nc(Nc2ccc(C#N)cc2)nc2ccccc12	> 26 µM
N#Cc1ccc(Nc2nc(Oc3ccc(Cl)cc3)c3ccccc3n2)cc1	> 197 µM

Tested on: Human immunodeficiency virus 1
Test: Antiviral activity against HIV1 with reverse transcriptase K103N, Y181C mutant infected in human MT4 cells assessed as protection against virus-induced cytopathogenicity after 4 days by MTT assay
Format: functional, organism-based
Conditions: Human immunodeficiency virus 1, MT4, 96 h
In short: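 MT-4 cells at 1 × 10⁵ cells/mL were infected with the mutant HIV-1 at a multiplicity of infection of 0.02. Virus stocks were titred in MT-4 cells as CCID₅₀. Cells were plated at once onto serial compound dilutions, with DMSO stocks at 50 mM or higher. After 4 days at 37 °C, viable cells were counted by MTT. EC₅₀ is the concentration giving 50% protection from viral cytopathicity.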

SMILES	EC50
CCOc1cc(C#N)cc(OCC)c1Oc1nc(Nc2ccc(C#N)cc2)nc2ccccc12	> 108 µM
COc1ccc(Oc2nc(Nc3ccc(C#N)cc3)nc3ccccc23)cc1	> 339 µM
N#Cc1ccc(Nc2nc(Oc3ccc(Cl)cc3Cl)c3ccccc3n2)cc1	> 31 µM
COc1cc(C#N)ccc1Oc1nc(Nc2ccc(C#N)cc2)nc2ccccc12	> 140 µM
N#Cc1ccc(Nc2nc(Oc3c(Cl)cc(Cl)cc3Cl)c3ccccc3n2)cc1	1.5 µM
N#Cc1ccc(Nc2nc(Oc3c(Br)cc(Br)cc3Br)c3ccccc3n2)cc1	0.93 µM
COc1cc(C#N)cc(OC)c1Oc1nc(Nc2ccc(C#N)cc2)nc2ccccc12	0.92 µM
Cc1cc(C)c(Oc2nc(Nc3ccc(C#N)cc3)nc3ccccc23)c(C)c1	2 µM
Cc1cccc(C)c1Oc1nc(Nc2ccc(C#N)cc2)nc2ccccc12	0.53 µM
Cc1cc(C#N)cc(C)c1Oc1nc(Nc2ccc(C#N)cc2)nc2ccc(Cl)cc12	0.7 µM

Tested on: not listed separately
Test: Cytotoxicity against human MT4 cells after 4 days by MTT assay
Format: cell-based
Conditions: not given
In short: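 Uninfected MT-4 cells were run in parallel with the antiviral plates and exposed to serial compound dilutions (DMSO stocks of 50 mM or higher) for 4 days at 37 °C. Viability was read by MTT.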

SMILES	CC50 at 96 h
CCOc1cc(C#N)cc(OCC)c1Oc1nc(Nc2ccc(C#N)cc2)nc2ccccc12	108 µM
COc1ccc(Oc2nc(Nc3ccc(C#N)cc3)nc3ccccc23)cc1	340 µM
N#Cc1ccc(Nc2nc(Oc3ccc(Cl)cc3Cl)c3ccccc3n2)cc1	32 µM
N#Cc1ccc(Nc2nc(Oc3ccc(F)cc3)c3ccccc3n2)cc1	> 351 µM
COc1cc(C#N)ccc1Oc1nc(Nc2ccc(C#N)cc2)nc2ccccc12	≥ 140 µM
N#Cc1ccc(Nc2nc(Oc3c(Cl)cc(Cl)cc3Cl)c3ccccc3n2)cc1	56 µM
N#Cc1ccc(Nc2nc(Oc3c(Br)cc(Br)cc3Br)c3ccccc3n2)cc1	58 µM
COc1cc(C#N)cc(OC)c1Oc1nc(Nc2ccc(C#N)cc2)nc2ccccc12	194 µM
Cc1cc(C)c(Oc2nc(Nc3ccc(C#N)cc3)nc3ccccc23)c(C)c1	> 34 µM
Cc1ccc(Oc2nc(Nc3ccc(C#N)cc3)nc3ccccc23)cc1	87 µM
N#Cc1ccc(Nc2nc(Oc3ccccc3Cl)c3ccccc3n2)cc1	38 µM
Cc1cccc(C)c1Oc1nc(Nc2ccc(C#N)cc2)nc2ccccc12	35 µM
Cc1cc(C#N)cc(C)c1Oc1nc(Nc2ccc(C#N)cc2)nc2ccc(Cl)cc12	117 µM
COc1ccccc1Oc1nc(Nc2ccc(C#N)cc2)nc2ccccc12	150 µM
N#Cc1ccc(Nc2nc(Oc3ccc(Cl)cc3)c3ccccc3n2)cc1	198 µM
